Measurements from ChEMBL document CHEMBL1122354, “Synthesis and antiarrhythmic activity of new [(dialkylamino)alkyl]pyridylacetamides” (1983).
The source made the active and inactive calls. No cut-off for these calls is given here.

Tests used:
Canis familiaris [1] = test: Antiarrhythmic potential in conscious dogs; value ranges from +80 to +360; format: functional, Canis lupus familiaris, Heart
Outline: (§1)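 Mongrel dogs with experimental myocardial infarction, conscious, with ventricular tachycardia or runs of VT. Dosed 50 mg/kg orally as solution in distilled water or acacia gum during the acute phase (16–36 h). Positive response means ≥60% suppression of ventricular arrhythmias or induction of sinus rhythm. The duration of effect was recorded in min.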

Canis familiaris [2] = test: (§2) Intracardiac conduction in anesthetized dogs, measured as HV; HV being the conduction time in specific intraventricular tissue; format: functional, Canis lupus familiaris, Cardiac ventricle; set-up: concentration or dose not given beside the values
Outline: (§3)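 Mongrel dogs under sodium pentobarbital anesthesia. His bundle electrogram recorded via left heart catheterization. His potentials recorded before dosing and 5 and 15 min after each intravenous dose, at different pacing rates. SH (stimulus to His deflection) and HV intervals measured.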

Canis familiaris [3] = test: Intracardiac conduction in anesthetized dogs, measured as SH; SH being the atrial His bundle conduction time; format: functional, Canis lupus familiaris, Atrioventricular bundle; outline: as §3
Canis familiaris [4] = test: Antiarrhythmic potential in conscious dogs; value ranges from +155 to +300; format: functional, Canis lupus familiaris, Heart; outline: as §1
Canis familiaris [5] = test: Intracardiac conduction in anesthetized dogs, measured as SH; SH being the atrial His bundle conduction time; Value ranges from +8 to +100; format: functional, Canis lupus familiaris, Atrioventricular bundle; outline: as §3
Canis familiaris [6] = test: Intracardiac conduction in anesthetized dogs, measured as HV; HV being the conduction time in specific intraventricular tissue; value ranges from + 60 to+135; format: functional, Canis lupus familiaris, Cardiac ventricle; outline: as §3
Canis familiaris [7] = test: Antiarrhythmic potential in conscious dogs; was tested and found that after 90 min the dogs died.; format: functional, Canis lupus familiaris, Heart
Canis familiaris [8] = test: Antiarrhythmic potential in conscious dogs; inactive.; format: functional, organism-based; details: Canis lupus familiaris; Heart; outline: as §1
Canis familiaris [9] = test: as §2; format: functional, Canis lupus familiaris, Cardiac ventricle; outline: as §3
Canis familiaris [10] = test: Intracardiac conduction in anesthetized dogs, measured as SH; SH being the atrial His bundle conduction time; Value ranges from +0 to +10; format: functional, Canis lupus familiaris, Atrioventricular bundle; outline: as §3
Canis familiaris [11] = test: Antiarrhythmic potential in conscious dogs; the value ranges from +30 to +60; format: functional, Canis lupus familiaris, Heart
Canis familiaris [12] = test: Antiarrhythmic potential in conscious dogs; value ranges from +50 to +60; format: functional, Canis lupus familiaris, Heart; outline: as §1
Canis familiaris [13] = test: Intracardiac conduction in anesthetized dogs, measured as SH; SH being the atrial His bundle conduction time; value ranges from +25 to +30; format: functional, Canis lupus familiaris, Atrioventricular bundle; outline: as §3
Canis familiaris [14] = test: Antiarrhythmic potential in conscious dogs; value ranges from +165 to +405; format: functional, Canis lupus familiaris, Heart; outline: as §1
Canis familiaris [15] = test: Intracardiac conduction in anesthetized dogs, measured as HV; HV being the conduction time in specific intraventricular tissue; value ranges from +0 to +30; format: functional, Canis lupus familiaris, Cardiac ventricle; outline: as §3
Canis familiaris [16] = test: Antiarrhythmic potential in conscious dogs; value ranges from 210-270; format: functional, Canis lupus familiaris, Heart; outline: as §1
Canis familiaris [17] = test: Intracardiac conduction in anesthetized dogs, measured as SH; SH being the atrial His bundle conduction time; value ranges from +30 to +-55; format: functional, Canis lupus familiaris, Atrioventricular bundle; outline: as §3
Canis familiaris [18] = test: Antiarrhythmic potential in conscious dogs; the value ranges from +8 to +-240; format: functional, Canis lupus familiaris, Heart; outline: as §1
Canis familiaris [19] = test: Antiarrhythmic potential in conscious dogs; format: functional, Canis lupus familiaris, Heart; outline: as §1
Canis familiaris [20] = test: Intracardiac conduction in anesthetized dogs, measured as SH; SH being the atrial His bundle conduction time; Value ranges from +20 to +70; format: functional, Canis lupus familiaris, Atrioventricular bundle; outline: as §3
Canis familiaris [21] = test: Intracardiac conduction in anesthetized dogs, measured as HV; HV being the conduction time in specific intraventricular tissue; Value ranges from 20-33; format: functional, Canis lupus familiaris, Cardiac ventricle; outline: as §3
Canis familiaris [22] = test: Antiarrhythmic potential in conscious dogs;Value ranges from +27 to +280; format: functional, Canis lupus familiaris, Heart; outline: as §1
Canis familiaris [23] = test: Intracardiac conduction in anesthetized dogs, measured as HV; HV being the conduction time in specific intraventricular tissue; value ranges from +100 to +210; format: functional, Canis lupus familiaris, Cardiac ventricle; outline: as §3
Canis familiaris [24] = test: Intracardiac conduction in anesthetized dogs, measured as SH; SH being the atrial His bundle conduction time; value ranges from +70 to +120; format: functional, Canis lupus familiaris, Atrioventricular bundle; outline: as §3
Canis familiaris [25] = test: Antiarrhythmic potential in conscious dogs was calculated and found that after 60 minutes the dogs died.; format: functional, Canis lupus familiaris, Heart
Canis familiaris [26] = test: Intracardiac conduction in anesthetized dogs, measured as SH; SH being the atrial His bundle conduction time; value ranges from +50 to +85; format: functional, Canis lupus familiaris, Atrioventricular bundle; outline: as §3
Canis familiaris [27] = test: Intracardiac conduction in anesthetized dogs, measured as HV; HV being the conduction time in specific intraventricular tissue; value ranges from 35-80; format: functional, Canis lupus familiaris, Cardiac ventricle; outline: as §3
Canis familiaris [28] = test: Antiarrhythmic potential in conscious dogs; Inactive.; format: functional, organism-based; details: Canis lupus familiaris; Heart; outline: as §1
Canis familiaris [29] = test: Intracardiac conduction in anesthetized dogs, measured as SH; SH being the atrial His bundle conduction time; value ranges from +15 to +20; format: functional, Canis lupus familiaris, Atrioventricular bundle; outline: as §3
Canis familiaris [30] = test: Intracardiac conduction in anesthetized dogs, measured as HV; HV being the conduction time in specific intraventricular tissue; value ranges from +25 to +30; format: functional, Canis lupus familiaris, Cardiac ventricle; outline: as §3
Canis familiaris [31] = test: Antiarrhythmic potential in conscious dogs; value ranges from +20 to +270; format: functional, Canis lupus familiaris, Heart; outline: as §1
Canis familiaris [32] = test: Antiarrhythmic potential in conscious dogs; value ranges from +120 to +380; format: functional, Canis lupus familiaris, Heart; outline: as §1
Canis familiaris [33] = test: Intracardiac conduction in anesthetized dogs, measured as SH; SH being the atrial His bundle conduction time value ranges from +15 to +35; format: functional, Canis lupus familiaris, Atrioventricular bundle; outline: as §3
Canis familiaris [34] = test: Intracardiac conduction in anesthetized dogs, measured as HV; HV being the conduction time in specific intraventricular tissue value ranges from +20 to +30; format: functional, Canis lupus familiaris, Cardiac ventricle; outline: as §3
Canis familiaris [35] = test: Intracardiac conduction in anesthetized dogs, measured as SH; SH being the atrial His bundle conduction time; value ranges from +4 to +-85; format: functional, Canis lupus familiaris, Atrioventricular bundle; outline: as §3
Canis familiaris [36] = test: Intracardiac conduction in anesthetized dogs, measured as HV; HV being the conduction time in specific intraventricular tissue; value ranges from +45 to +100; format: functional, Canis lupus familiaris, Cardiac ventricle; outline: as §3
Canis familiaris [37] = test: Intracardiac conduction in anesthetized dogs, measured as SH; SH being the atrial His bundle conduction time; value ranges from +40 to +100; format: functional, Canis lupus familiaris, Atrioventricular bundle; outline: as §3
Canis familiaris [38] = test: Antiarrhythmic potential in conscious dogs; value ranges from +45 to +360; format: functional, Canis lupus familiaris, Heart; outline: as §1
Canis familiaris [39] = test: Antiarrhythmic potential in conscious dogs; value ranges from +190 to +270; format: functional, Canis lupus familiaris, Heart; outline: as §1
Canis familiaris [40] = test: Intracardiac conduction in anesthetized dogs, measured as SH; SH being the atrial His bundle conduction time; value ranges from +10 to +50; format: functional, Canis lupus familiaris, Atrioventricular bundle; outline: as §3
Canis familiaris [41] = test: Intracardiac conduction in anesthetized dogs, measured as HV; HV being the conduction time in specific intraventricular tissue; value ranges from +2 to +-50; format: functional, Canis lupus familiaris, Cardiac ventricle; outline: as §3

## CC(C)N(CCC(C(N)=O)(c1ccccn1)C(C)C)C(C)C (stereo unspecified)
Canis familiaris [1]
  Actual duraction: 360 min
Canis familiaris [2]
  Variation/Control: 0%
Canis familiaris [3]
  Variation/Control: 10%

## CCC(CCN(C(C)C)C(C)C)(C(N)=O)c1ccccn1 (stereo unspecified)
Canis familiaris [2]
  Variation/Control: 0%
Canis familiaris [3]
  Variation/Control: 20%
Canis familiaris [4]
  Actual duraction: 300 min

## CCC(C)N(CCC(CC(C)C)(C(N)=O)c1ccccn1)C(C)CC (stereo unspecified)
Canis familiaris [5]
  Variation/Control: 100%
Canis familiaris [6]
  Variation/Control: 135%
Canis familiaris [7]
  Actual duraction: 90 min

## CC(C)CC(CCN1CCOCC1)(C(N)=O)c1ccccn1 (stereo unspecified)
Canis familiaris [8]
  Actual duraction: inactive
Canis familiaris [9]
  Variation/Control: 0%
Canis familiaris [10]
  Variation/Control: 10%

## CC(C)N(CCC(C(N)=O)(c1ccccc1)c1ccccn1)C(C)C (stereo unspecified) [DISOPYRAMIDE]
Canis familiaris [11]
  Actual duraction: 60 min

## C=C[C@H]1CN2CC[C@H]1C[C@@H]2[C@@H](O)c1ccnc2ccc(OC)cc12 [QUINIDINE]
Canis familiaris [12]
  Actual duraction: 60 min

## CCN(CC)CCC(CC(C)C)(C(N)=O)c1ccccn1 (stereo unspecified)
Canis familiaris [2]
  Variation/Control: 0%
Canis familiaris [8]
  Actual duraction: inactive
Canis familiaris [3]
  Variation/Control: 15%

## CC(C)N(CCC(CC(C)(C)C)(C(N)=O)c1ccccn1)C(C)C (stereo unspecified)
Canis familiaris [13]
  Variation/Control: 30%
Canis familiaris [14]
  Actual duraction: 405 min
Canis familiaris [15]
  Variation/Control: 30%

## CC(C)N(CCC(C(N)=O)(c1ccccn1)C1CCCCC1)C(C)C (stereo unspecified)
Canis familiaris [2]
  Variation/Control: 40%
Canis familiaris [16]
  Actual duraction: 270 min
Canis familiaris [17]
  Variation/Control: 55%

## CC(C)CC(CCN(C(C)C)C(C)C)(C(N)=O)c1ccncc1 (stereo unspecified)
Canis familiaris [2]
  Variation/Control: 45%
Canis familiaris [3]
  Variation/Control: 110%
Canis familiaris [18]
  Actual duraction: 240 min

## CC(C)CC(CCN(C(C)C)C(C)C)(C(N)=O)c1cccnc1 (stereo unspecified)
Canis familiaris [3]
  Variation/Control: 20%
Canis familiaris [19]
  Actual duraction: 45 min
Canis familiaris [9]
  Variation/Control: 25%

## CCC(C)C(CCN(C(C)C)C(C)C)(C(N)=O)c1ccccn1 (stereo unspecified)
Canis familiaris [2]
  Variation/Control: 30%
Canis familiaris [3]
  Variation/Control: 0%
Canis familiaris [19]
  Actual duraction: 240 min

## CCC(CC)C(CCN(C(C)C)C(C)C)(C(N)=O)c1ccccn1 (stereo unspecified)
Canis familiaris [20]
  Variation/Control: 70%
Canis familiaris [21]
  Variation/Control: 33%
Canis familiaris [22]
  Actual duraction: 280 min

## CC(C)N(CCC(C(N)=O)c1ccccn1)C(C)C (stereo unspecified)
Canis familiaris [2]
  Variation/Control: 0%
Canis familiaris [8]
  Actual duraction: inactive
Canis familiaris [3]
  Variation/Control: 0%

## CCCC(CCN(C(C)C)C(C)C)(C(N)=O)c1ccccn1 (stereo unspecified)
Canis familiaris [3]
  Variation/Control: 15%
Canis familiaris [19]
  Actual duraction: 35 min
Canis familiaris [9]
  Variation/Control: 0%

## CCCCCC(CCN(C(C)C)C(C)C)(C(N)=O)c1ccccn1 (stereo unspecified)
Canis familiaris [23]
  Variation/Control: 210%
Canis familiaris [24]
  Variation/Control: 120%
Canis familiaris [19]
  Actual duraction: 180 min

## CC(C)CC(CCCN(C(C)C)C(C)C)(C(N)=O)c1ccccn1 (stereo unspecified)
Canis familiaris [3]
  Variation/Control: 15%
Canis familiaris [19]
  Actual duraction: 30 min
Canis familiaris [9]
  Variation/Control: 0%

## CC(C)CC(CCN(C1CCCCC1)C1CCCCC1)(C(N)=O)c1ccccn1 (stereo unspecified)
Canis familiaris [2]
  Variation/Control: 75%
Canis familiaris [25]
  Actual duraction: 60 min
Canis familiaris [3]
  Variation/Control: 45%

## CC(C)N(CCC(Cc1ccccc1)(C(N)=O)c1ccccn1)C(C)C (stereo unspecified)
Canis familiaris [26]
  Variation/Control: 85%
Canis familiaris [8]
  Actual duraction: inactive
Canis familiaris [27]
  Variation/Control: 80%

## CCCN(CCC)CCC(CC(C)C)(C(N)=O)c1ccccn1 (stereo unspecified)
Canis familiaris [28]
  Actual duraction: inactive
Canis familiaris [2]
  Variation/Control: 0%
Canis familiaris [3]
  Variation/Control: 20%

## CC(C)CC(CCN1C(C)CCCC1C)(C(N)=O)c1ccccn1 (stereo unspecified)
Canis familiaris [29]
  Variation/Control: 20%
Canis familiaris [30]
  Variation/Control: 30%
Canis familiaris [31]
  Actual duraction: 270 min

## CC(C)CC(CCN(C(C)C)C(C)C)(C(N)=O)c1ccccn1 (stereo unspecified) [PENTISOMIDE]
Canis familiaris [32]
  Actual duraction: 380 min
Canis familiaris [33]
  Variation/Control: 35%
Canis familiaris [34]
  Variation/Control: 30%

## CC(C)CC(CCN(C(C)C)C1CCCCC1)(C(N)=O)c1ccccn1 (stereo unspecified)
Canis familiaris [2]
  Variation/Control: 50%
Canis familiaris [19]
  Actual duraction: 300 min
Canis familiaris [35]
  Variation/Control: 85%

## CC(C)N(CCC(CC1CCCCC1)(C(N)=O)c1ccccn1)C(C)C (stereo unspecified)
Canis familiaris [36]
  Variation/Control: 100%
Canis familiaris [37]
  Variation/Control: 100%
Canis familiaris [38]
  Actual duraction: 360 min

## CC(C)CCC(CCN(C(C)C)C(C)C)(C(N)=O)c1ccccn1 (stereo unspecified)
Canis familiaris [39]
  Actual duraction: 270 min
Canis familiaris [40]
  Variation/Control: 50%
Canis familiaris [41]
  Variation/Control: 50%
